Data: ChEMBL document CHEMBL2331243, “Discovery and mechanism study of SIRT1 activators that promote the deacetylation of fluorophore-labeled substrate” (J Med Chem, 2013)
Positions count from the first letter of the chain named. Active and inactive are the calls of the source. The calls are words filed in the database; no cut-off is given here.

Tests used:
[1] = target: NAD-dependent protein deacetylase sirtuin-1 (Homo sapiens, UniProt Q96EB6, V445A); assay: Activation of SIRT1 V445A mutant (unknown origin)
NAD-dependent protein deacetylase sirtuin-1 (Homo sapiens, UniProt Q96EB6, V445A), sequence (Q96EB6 2-747 V445A limits assumed): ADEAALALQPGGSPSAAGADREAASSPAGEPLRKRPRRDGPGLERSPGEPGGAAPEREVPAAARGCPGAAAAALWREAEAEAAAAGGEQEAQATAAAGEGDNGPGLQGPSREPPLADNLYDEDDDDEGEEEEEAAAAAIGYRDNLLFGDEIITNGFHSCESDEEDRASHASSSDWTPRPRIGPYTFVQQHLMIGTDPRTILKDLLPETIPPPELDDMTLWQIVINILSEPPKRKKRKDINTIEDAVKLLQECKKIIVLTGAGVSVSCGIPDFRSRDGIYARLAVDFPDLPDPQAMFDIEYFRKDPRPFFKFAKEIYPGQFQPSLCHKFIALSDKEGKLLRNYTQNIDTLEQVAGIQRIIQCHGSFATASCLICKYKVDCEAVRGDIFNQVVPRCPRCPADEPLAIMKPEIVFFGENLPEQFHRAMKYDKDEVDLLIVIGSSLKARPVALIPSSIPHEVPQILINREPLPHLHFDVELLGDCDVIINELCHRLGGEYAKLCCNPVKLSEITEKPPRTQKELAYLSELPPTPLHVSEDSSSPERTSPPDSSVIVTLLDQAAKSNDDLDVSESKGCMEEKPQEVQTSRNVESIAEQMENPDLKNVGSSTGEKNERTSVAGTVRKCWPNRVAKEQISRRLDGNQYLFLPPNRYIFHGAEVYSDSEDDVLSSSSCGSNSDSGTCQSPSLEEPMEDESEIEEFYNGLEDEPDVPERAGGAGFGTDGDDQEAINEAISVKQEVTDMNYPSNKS
Method in brief: (§1)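 His-tagged SIRT1 Q345A or V445A mutants were made by site-directed mutagenesis and expressed in E. coli, Ni-NTA purified. They were assayed under the same screening conditions as wild type: 750 μM NAD⁺, 31.25 μM ac-RHKK_ac-AMC, pH 8.0 Tris buffer, trypsin release of AMC, ex 340 / em 490 nm. Compounds came from 3-fold DMSO dilutions. EC1.5 (50% activity increase) was taken from a dose–response fit.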

[2] = target: NAD-dependent protein deacetylase sirtuin-1 (Homo sapiens, UniProt Q96EB6, Q345A); assay: Activation of SIRT1 Q345A mutant (unknown origin); method in brief: as §1
NAD-dependent protein deacetylase sirtuin-1 (Homo sapiens, UniProt Q96EB6, Q345A), sequence (Q96EB6 2-747 Q345A limits assumed): as the sequence (Q96EB6 2-747 V445A limits assumed) above, with Q344A, A444V counted along it

[3] = target: T1, NAD-dependent protein deacetylase sirtuin-1 (Homo sapiens) (UniProt Q96EB6); assay: Activation of N-terminal His6-tagged SIRT1 (156 to 664 amino acid residues) (unknown origin) expressed in Escherichia coli BL21(DE3) using ac-RHKKac-AMC as substrate at 50 uM after 45 mins by fluorimetric analysis relative to control
T1 sequence (whole entry): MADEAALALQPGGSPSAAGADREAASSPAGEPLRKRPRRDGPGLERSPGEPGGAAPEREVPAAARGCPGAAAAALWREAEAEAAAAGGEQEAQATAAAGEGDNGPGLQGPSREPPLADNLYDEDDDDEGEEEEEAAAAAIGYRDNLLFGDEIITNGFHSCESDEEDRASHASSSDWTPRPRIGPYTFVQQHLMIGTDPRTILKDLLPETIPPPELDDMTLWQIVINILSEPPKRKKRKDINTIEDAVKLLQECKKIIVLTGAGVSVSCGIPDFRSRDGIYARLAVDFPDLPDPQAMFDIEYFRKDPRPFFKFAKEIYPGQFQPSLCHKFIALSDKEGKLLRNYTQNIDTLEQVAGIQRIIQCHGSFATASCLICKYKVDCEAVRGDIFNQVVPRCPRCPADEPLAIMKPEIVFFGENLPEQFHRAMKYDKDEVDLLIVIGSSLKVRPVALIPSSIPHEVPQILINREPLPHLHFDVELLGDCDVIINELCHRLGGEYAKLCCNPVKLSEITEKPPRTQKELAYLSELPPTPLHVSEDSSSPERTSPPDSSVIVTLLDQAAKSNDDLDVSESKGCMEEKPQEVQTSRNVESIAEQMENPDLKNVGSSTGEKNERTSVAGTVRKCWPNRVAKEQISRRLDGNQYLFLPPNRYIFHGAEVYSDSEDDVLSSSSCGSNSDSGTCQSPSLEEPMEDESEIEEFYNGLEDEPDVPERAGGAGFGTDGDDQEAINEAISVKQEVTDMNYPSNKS
Method in brief: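 Fluorogenic deacetylation screen: 1 μM SIRT1 with 750 μM NAD⁺ and 31.25 μM ac-RHKK_ac-AMC in Tris buffer (25 mM Tris, 137 mM NaCl, 2.7 mM KCl, 1 mM MgCl₂, pH 8.0). Compounds at 50 μM from DMSO stocks; DMSO alone as blank. Trypsin then releases AMC from deacetylated peptide; fluorescence read at 340/490 nm.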

[4] = target: T2, NAD-dependent protein deacetylase sirtuin-1 (Homo sapiens, UniProt Q96EB6); assay: Activation of N-terminal His6-tagged SIRT1 (156 to 664 amino acid residues) (unknown origin) expressed in Escherichia coli BL21(DE3) using ac-RHKKac-AMC as substrate after 45 mins by fluorometric analysis
T2 sequence (Q96EB6 whole entry): T1 sequence (whole entry)

[5] = Stability of the compound in cultured medium assessed as compound remaining at 100 uM after 30 mins; assay type: physicochemical; conditions: 6 h, in the assay text read “after 6 hrs” for “after 30 mins”
Method in brief: (§2)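 MCF-7 cells were exposed to 100 μM compound for 0–360 min. Medium and acetonitrile-treated washed cells were collected separately at each time point. Compound spiked into fresh cell-free medium and handled the same way served as control. Samples were centrifuged and quantified by reversed-phase HPLC.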

[6] = target: T1, NAD-dependent protein deacetylase sirtuin-1 (Homo sapiens); assay: Activation of SIRT1 in human MCF7 cells assessed as reduction in doxorubicin-induced acetyl-p53 level at 60 uM after 6 hrs by Western blotting analysis; assay type: cell-based
Method in brief: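 MCF-7 cells were seeded at 1 × 10⁵ per well in DMEM with 10% FCS and grown 24 h at 37 °C, 5% CO₂. Graded compound concentrations were added together with 0.1 μM TSA and 5 μM doxorubicin for 6 h. Lysate (50 μg protein) was run on a 9% gel and blotted with an anti-acetyl-p53 (Lys382) polyclonal antibody at 4 °C overnight, then HRP anti-rabbit IgG with chemiluminescence.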

MCF7 = assay: Drug uptake in human MCF7 cells at 100 uM measured at 30 mins; assay type: ADME, cell-based; conditions: mcf7, 0.5 h; method in brief: as §2
[7] = Stability of the compound in cultured medium at 100 uM after 30 mins; assay type: physicochemical; conditions: 0.5 h; method in brief: as §2
[8] = Stability of the compound in fresh cell medium at 100 uM after 120 mins; assay type: physicochemical; conditions: 2 h; method in brief: as §2
[9] = tested on: NAD-dependent protein deacetylase sirtuin-1 (Homo sapiens), Q96EB6 [UNDEFINED MUTATION]; assay: Ratio of EC50 for SIRT1 V445A mutant (unknown origin) to EC50 for wild type SIRT1 (unknown origin)
[10] = tested on: NAD-dependent protein deacetylase sirtuin-1 (Homo sapiens), Q96EB6 [UNDEFINED MUTATION]; assay: Ratio of EC50 for SIRT1 Q345A mutant (unknown origin) to EC50 for wild type SIRT1 (unknown origin)
[11] = tested on: T3, NAD-dependent protein deacetylase sirtuin-1 (Homo sapiens), Q96EB6 [Q345A]; assay: Activation of SIRT1 Q345A mutant (unknown origin) at 10 uM relative to control
T3 sequence (whole entry): T1 sequence (whole entry) with Q345A

[12] = tested on: T4, NAD-dependent protein deacetylase sirtuin-1 (Homo sapiens), Q96EB6 [V445A]; assay: Activation of SIRT1 V445A mutant (unknown origin) at 10 uM relative to control
T4 sequence (whole entry): T1 sequence (whole entry) with V445A

- EC50 [1]: 4.8 µM
- EC50 [2]: 12.2 µM
- max activation [3]: 647%
- EC50 [4]: 2.7 µM
- Stability [5]: 20 µM
- Activity [6]: inactive
- Drug uptake (MCF7): Active
- Stability [7]: Stable
- Stability [8]: Stable
- Ratio EC50 [9]: 2
- Ratio EC50 [10]: 4
- max activation [11]: 237%
- max activation [12]: 353%
SMILES: O=C(N/N=C/c1cc(Br)c(O)c(Br)c1O)c1ccc2cc(Br)ccc2c1
